Experimental data from ChEMBL document CHEMBL3407350, “Synthesis and anti-hepatitis B virus activity of C4 amide-substituted isosteviol derivatives” (Bioorg Med Chem, 2015).
Values after ≈ are worked out from the molar mass of the structure shown. Active and inactive are the calls of the source. No cut-off for these calls is given here.

Key:
[1] = Cytotoxicity against human HepG2(2.2.15) cells; type: cell-based; conditions: read-out: TC50 (the source's name)
How it was run: (§1)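 Cytotoxicity by MTS: HepG2 2.2.15 cells seeded at 4×10^4 cells/ml for 24 h, exposed to serial dilutions 2.5–160 µg/ml for 3 days; four replicates, viability expressed relative to untreated control; TC50 as 50% cytotoxic concentration.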

Hepatitis B virus [2] = experiment: Antiviral activity against HBV infected in human HepG2(2.2.15) cells assessed as inhibition of e antigen secretion by EIA; type: functional, organism-based
How it was run: (§2)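 HepG2 2.2.15 cells (HepG2 stably carrying a head-to-tail HBV DNA dimer; MEM, 10% FBS, 37 °C, 5% CO2) treated with compound for 3 days; conditioned medium assayed for secreted HBsAg and HBeAg by enzyme immunoassay; mean and SD, n = 3; IC50 taken as 50% inhibitory concentration.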

[3] = Selectivity index, ratio of TC50 for human HepG2(2.2.15) cells to IC50 for HBV infected in human HepG2(2.2.15) cells assessed as inhibition of e antigen secretion
How it was run: (§3)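 Selectivity index computed as TC50 (MTS, HepG2 2.2.15, 3 days) divided by IC50 for HBsAg, HBeAg or virion DNA inhibition in the same cell line.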

Hepatitis B virus [4] = experiment: Antiviral activity against HBV infected in human HepG2(2.2.15) cells assessed as inhibition of surface antigen secretion by EIA; type: functional, organism-based; how it was run: as §2
[5] = Selectivity index, ratio of TC50 for human HepG2(2.2.15) cells to IC50 for HBV infected in human HepG2(2.2.15) cells assessed as inhibition of viral DNA replication; how it was run: as §3
[6] = Selectivity index, ratio of TC50 for human HepG2(2.2.15) cells to IC50 for HBV infected in human HepG2(2.2.15) cells assessed as inhibition of surface antigen secretion; how it was run: as §3
Hepatitis B virus [7] = experiment: Antiviral activity against HBV infected in human HepG2(2.2.15) cells assessed as inhibition of viral DNA replication; type: functional, organism-based
How it was run: (§4)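 Secreted virion DNA from HepG2 2.2.15 cells after 3 days of compound treatment; HBV DNA isolated from conditioned medium and quantified by SYBR Green real-time PCR (45 cycles, 95 °C 15 s / 58 °C 1 min); mean and SD, n = 3; IC50 as 50% inhibitory concentration.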

[8] = Upregulation of cytoplasmic IkappaBalpha level in human HuH7 cells transfected with pHBV1.2 at 1 to 10 ug/ml after 2 days by Western blotting analysis; type: functional, cell-based; conditions: Huh-7
How it was run: (§5)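 Huh7 transfected with pHBV1.2 for 2 days, treated 1, 5, 10 µg/ml for 2 further days; nuclear and cytoplasmic fractions by NE-PER; 25 µg protein immunoblotted for p65, p50, phospho-p65 (nuclear, PCNA control) and IκBα (cytoplasmic); three experiments.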

Hepatitis B virus [9] = experiment: Antiviral activity against HBV transfected in human HuH7 cells assessed as reduction in LHBsAg protein expression at 1 to 10 ug/ml after 2 days by immunoblot analysis relative to vehicle-treated control; type: functional, organism-based; conditions: Huh-7
How it was run: (§6)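 Huh7 transfected with pHBV1.2 (Lipofectamine 2000, 2 days), then treated 1, 5, 10 µg/ml for 2 days; whole-cell RIPA lysates, 25 µg protein per lane SDS-PAGE, PVDF immunoblot for LHBsAg, SHBsAg, HBcAg with ECL detection; α-tubulin loading control; compared with vehicle.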

Hepatitis B virus [10] = experiment: Reduction of preS promoter activity in HBV infected in human HuH7 cells transfected with pPreS-Luc at 10 ug/ml after 24 hrs by luciferase reporter gene assay; type: functional, organism-based; conditions: Huh-7
How it was run: (§7)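 Huh7 seeded in 24-well plates 24 h, cotransfected with viral promoter-luciferase construct (Core, S, preS or X; 1 µg/well) plus pHBV1.2 and pRL-SV40 (0.02 µg/well) in serum-free DMEM 24 h; then 2% FBS medium ± 10 µg/ml; firefly normalized to Renilla; n = 3.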

Hepatitis B virus [11] = experiment: Inhibition of Core promoter activity in HBV infected in human HuH7 cells transfected with pCore-Luc at 10 ug/ml after 24 hrs by luciferase reporter gene assay; type: functional, organism-based; conditions: Huh-7; how it was run: as §7
Huh-7 [12] = experiment: Inhibition of nuclear p65/p50 NF-kappaB protein expression in human HuH7 cells transfected with pHBV1.2 at 1 to 10 ug/ml after 2 days by Western blotting analysis; type: functional, cell-based; how it was run: as §5
Hepatitis B virus [13] = experiment: Antiviral activity against HBV transfected in human HuH7 cells assessed as reduction in viral DNA replication after 2 days by Southern blot analysis; type: functional, organism-based; conditions: Huh-7
How it was run: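 Intracellular encapsidated HBV DNA from core particles of pHBV1.2-transfected Huh7 cells treated 2 days; 1.0% agarose, Southern blot with DIG-labeled full-length HBV probe; lamivudine-treated cells as comparison.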

Hepatitis B virus [14] = experiment: Antiviral activity against HBV transfected in human HuH7 cells assessed as reduction in precore/pregenomic RNA level at 1 to 10 ug/ml after 2 days by Northern blot analysis; type: functional, organism-based; conditions: Huh-7
How it was run: (§8)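 pHBV1.2-transfected Huh7 (cotransfected pCMV-β for efficiency) treated 1, 5, 10 µg/ml for 2 days; 5 µg total RNA on 1.0% agarose, Northern blot with whole HBV genome probe; GAPDH RNA loading control, β-gal for transfection efficiency.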

Hepatitis B virus [15] = experiment: Antiviral activity against HBV infected in human HepG2(2.2.15) cells assessed as inhibition of e antigen secretion after 3 days by EIA; type: functional, organism-based; how it was run: as §2
Hepatitis B virus [16] = experiment: Antiviral activity against HBV transfected in human HuH7 cells assessed as reduction in SHBsAg protein expression at 1 to 10 ug/ml after 2 days by immunoblot analysis relative to vehicle-treated control; type: functional, organism-based; conditions: Huh-7; how it was run: as §6
[17] = Cytotoxicity against HBV-transfected human HuH7 cells up to 160 ug/ml after 3 days by MTS assay; type: cell-based; conditions: huh-7, 72 h
How it was run: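 Huh7 cells (DMEM, 10% FBS) transfected with HBV plasmid, seeded at 4×10^4 cells/ml for 24 h, treated with 2.5–160 µg/ml serial dilutions for 3 days; viability by MTS read-out, four replicates, relative to untreated control.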

Hepatitis B virus [18] = experiment: Antiviral activity against HBV transfected in human HuH7 cells assessed as reduction in HBcAg protein expression at 1 to 10 ug/ml after 2 days by immunoblot analysis relative to vehicle-treated control; type: functional, organism-based; conditions: Huh-7; how it was run: as §6
Hepatitis B virus [19] = experiment: Upregulation of AP-1 promoter activity in HBV infected in human HuH7 cells transfected with pAP1-Luc at 10 ug/ml after 24 hrs by luciferase reporter gene assay; type: functional, organism-based; conditions: Huh-7
How it was run: (§9)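 Huh7 in 24-well plates transfected with pAP1-, pAP2-, pNF-κB- or pISRE-Luc plus pRL-SV40 for 24 h, then treated ± 10 µg/ml; dual-luciferase read-out normalized to Renilla; mean and SD, n = 3.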

Huh-7 [20] = experiment: Antiviral activity against HBV infected in human HuH7 cells transfected with pHBV1.2/p65 expression plasmid at 10 ug/ml after 2 days by RT-PCR analysis; type: functional, cell-based
How it was run: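 Huh7 cells cotransfected with pHBV1.2 plus 0.5 or 2.5 µg pCMV-p65 (or empty vector) for 2 days, then exposed to 10 µg/ml for 2 more days; secreted viral particle DNA quantified by real-time PCR; n = 3.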

Hepatitis B virus [21] = experiment: Antiviral activity against HBV transfected in human HuH7 cells assessed as reduction in major S/preS RNA level at 1 to 10 ug/ml after 2 days by Northern blot analysis; type: functional, organism-based; conditions: Huh-7; how it was run: as §8
Hepatitis B virus [22] = experiment: Inhibition of ISRE promoter activity in HBV infected in human HuH7 cells transfected with pISRE-Luc at 10 ug/ml after 24 hrs by luciferase reporter gene assay; type: functional, organism-based; conditions: Huh-7; how it was run: as §9
Huh-7 [23] = experiment: Reduction in NF-kappaB binding to consensus DNA-binding sequence in human HuH7 cells transfected with pHBV1.2 by ESMA analysis; type: functional, cell-based
Hepatitis B virus [24] = experiment: Inhibition of AP-2 promoter activity in HBV infected in human HuH7 cells transfected with pAP2-Luc at 10 ug/ml after 24 hrs by luciferase reporter gene assay; type: functional, organism-based; conditions: Huh-7; how it was run: as §9
Hepatitis B virus [25] = experiment: Reduction of S promoter activity in HBV infected in human HuH7 cells transfected with pS-Luc at 10 ug/ml after 24 hrs by luciferase reporter gene assay; type: functional, organism-based; conditions: Huh-7; how it was run: as §7
Hepatitis B virus [26] = experiment: Inhibition of NF-kappaB promoter activity in HBV infected in human HuH7 cells transfected with pNF-kappaB-Luc at 10 ug/ml after 24 hrs by luciferase reporter gene assay; type: functional, organism-based; conditions: Huh-7; how it was run: as §9
Hepatitis B virus [27] = experiment: Antiviral activity against HBV infected in human HepG2(2.2.15) cells assessed as inhibition of surface antigen secretion after 3 days by EIA; type: functional, organism-based; how it was run: as §2
Huh-7 [28] = experiment: Reduction of phosphorylated p65 NF-kappaB level in human HuH7 cells transfected with pHBV1.2 at 1 to 10 ug/ml after 2 days by Western blotting analysis; type: functional, cell-based; how it was run: as §5
Hepatitis B virus [29] = experiment: Antiviral activity against HBV infected in human HepG2(2.2.15) cells assessed as inhibition of viral DNA replication by RT-PCR analysis; type: functional, organism-based; how it was run: as §4
[30] = Cytotoxicity against human HepG2(2.2.15) cells at >20 ug/ml after 3 days by MTS assay; type: cell-based; conditions: hepg2 2.2.15, 72 h; how it was run: as §1

Which CC50 [1] does the source give for `O=c1[nH]cc(F)c(=O)[nH]1` [FLUOROURACIL] here?
Its CC50 is 6.12 µg/mL (≈ 47 µM).

Which IC50 (Hepatitis B virus [2]) does the source give for `CCc1ccc(C(=O)N[C@]2(C)CCC[C@@]3(C)[C@@H]4CC[C@@]5(C)C[C@]4(CC[C@@H]32)CC5=O)cc1` here?
Its IC50 is 7.38 µg/mL (≈ 17.5 µM).

What about the “Selectivity Index” value [3] of the same compound?
Its value is 2.87.

What about the IC50 (Hepatitis B virus [4]) of the same compound?
The IC50 was 5.57 µg/mL (≈ 13.2 µM).

What about the “Selectivity Index” value [5] of the same compound?
The value was 1.89.

What about the “Selectivity Index” value [6] of the same compound?
The value was 3.8.

And the IC50 (Hepatitis B virus [7])?
Its IC50 is 11.2 µg/mL (≈ 26.6 µM).

What about the CC50 [1] of the same compound?
The CC50 was 21.2 µg/mL (≈ 50.3 µM).

With `Cc1ccc(C(=O)N[C@]2(C)CCC[C@@]3(C)[C@@H]4CC[C@@]5(C)C[C@]4(CC[C@@H]32)CC5=O)cc1` as the compound, how does the CC50 [1] read?
Its CC50 is 18.9 µg/mL (≈ 46.5 µM).

Which IC50 (Hepatitis B virus [4]) does the source give for `C[C@@]12CC[C@@H]3[C@@](CC[C@H]4[C@@]3(C)CCC[C@@]4(C)NC(=O)c3ccc(C#N)cc3)(CC1=O)C2` here?
The IC50 was 8.45 µg/mL (≈ 20.2 µM).

And the “Selectivity Index” value [6]?
Its value is 1.28.

And the CC50 [1]?
The CC50 was 10.8 µg/mL (≈ 25.8 µM).

With `Nc1ccn([C@@H]2CS[C@H](CO)O2)c(=O)n1` [LAMIVUDINE] as the compound, how does the IC50 (Hepatitis B virus [4]) read?
Its IC50 is 49.1 µg/mL (≈ 214 µM).

And the “Selectivity Index” value [5]?
The value was 5.

What about the “Selectivity Index” value [6] of the same compound?
The value was 4.17.

What about the IC50 (Hepatitis B virus [7]) of the same compound?
Its IC50 is 41 µg/mL (≈ 179 µM).

What about the CC50 [1] of the same compound?
The CC50 was 205 µg/mL (≈ 894 µM).

What does the source list for `CCCC(=O)N[C@]1(C)CCC[C@@]2(C)[C@@H]3CC[C@@]4(C)C[C@]3(CC[C@@H]21)CC4=O`?
IC50 (Hepatitis B virus [2]): 11.2 µg/mL (≈ 31 µM); Activity [8]: Active; Activity (Hepatitis B virus [9]): Active; Activity (Hepatitis B virus [10]): Active; Selectivity Index [3]: 5.89; inhibition (Hepatitis B virus [11]): inactive; IC50 (Hepatitis B virus [4]): 10.4 µg/mL (≈ 28.8 µM); inhibition (Huh-7 [12]): Active; Activity (Hepatitis B virus [13]): Dose-dependent effect; Selectivity Index [5]: 11.41; Activity (Hepatitis B virus [14]): Active; Selectivity Index [6]: 6.34; inhibition (Hepatitis B virus [15]): Dose-dependent effect; Activity (Hepatitis B virus [16]): Active; Activity [17]: Non-toxic; Activity (Hepatitis B virus [18]): Active; Activity (Hepatitis B virus [19]): Active; Activity (Huh-7 [20]): inactive; Activity (Hepatitis B virus [21]): Active; inhibition (Hepatitis B virus [22]): inactive; Activity (Huh-7 [23]): Dose-dependent effect; inhibition (Hepatitis B virus [24]): inactive; Activity (Hepatitis B virus [25]): Active; IC50 (Hepatitis B virus [7]): 5.76 µg/mL (≈ 16 µM); inhibition (Hepatitis B virus [26]): Active; inhibition (Hepatitis B virus [27]): Dose-dependent effect; Activity (Huh-7 [28]): Active; inhibition (Hepatitis B virus [29]): Dose-dependent effect; CC50 [1]: 65.7 µg/mL (≈ 183 µM); Activity [30]: Toxic
